We go through eleven compounds from ChEMBL document CHEMBL4130504, “Discovery of new indomethacin-based analogs with potentially selective cyclooxygenase-2 inhibition and observed diminishing to PGE2 activities” (Eur J Med Chem, 2017).

Series [1] has as its system Rattus norvegicus. The series is described as follows: Antiinflammatory activity in albino rat assessed as protection against carrageenan-induced paw edema at 10 umol/kg, sc pretreated for 1 hr followed by carrageenan challenge measured after 4 hrs by plethysmometer (reference value: 0%). The class given is functional. The essentials: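 Male albino rats, 120-150 g, six per group. Compound in DMSO given subcutaneously at 10 µmol/kg 1 h before subplantar injection of 2% carrageenan in 0.9% saline. Controls got DMSO alone. Paw volume read by plethysmometer right after carrageenan and 4 h later. % protection = (Vc−Vd)×100/Vc from the 0–4 h increase. Mean ± SEM, Student's t-test.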

The subject of series [2] is Rattus norvegicus. The series is described as follows: In vivo inhibition of rat COX-2 assessed as decrease in plasma PGE2 level by EIA relative to control. The class given is functional. A digest of the protocol: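 Plasma from heparinized rat blood, spun at 12,000 g for 2 min, then frozen until use. PGE2 measured by competitive enzyme immunoassay with a monoclonal anti-PGE2 antibody at room temperature, read at 405 nm. Expressed as % inhibition ± SEM.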

Series [3] deals with Rattus norvegicus. The series is described as follows: Antiinflammatory activity in sc dosed Sprague-Dawley rat assessed as inhibition of cotton pellet-induced granuloma after 7 days. It counts as functional. A digest of the protocol:
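Adult male Sprague-Dawley rats, 120-140 g, six per group, acclimated one week. Cotton pellets (35 ± 1 mg) soaked with 0.01 mmol compound in chloroform, dried, then loaded with penicillin G/dihydrostreptomycin. Two pellets implanted subcutaneously, one per axilla, under mild anesthesia. Pellets with granuloma removed at day 7, dried 48 h at 60 °C and weighed. ED50 from dose-response at 4, 7, 10 and 15 µmol.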

Series [4] has as its target T1, Cyclooxygenase (Rattus norvegicus, UniProt P35355+Q63921).
T1 sequence (P35355 whole entry): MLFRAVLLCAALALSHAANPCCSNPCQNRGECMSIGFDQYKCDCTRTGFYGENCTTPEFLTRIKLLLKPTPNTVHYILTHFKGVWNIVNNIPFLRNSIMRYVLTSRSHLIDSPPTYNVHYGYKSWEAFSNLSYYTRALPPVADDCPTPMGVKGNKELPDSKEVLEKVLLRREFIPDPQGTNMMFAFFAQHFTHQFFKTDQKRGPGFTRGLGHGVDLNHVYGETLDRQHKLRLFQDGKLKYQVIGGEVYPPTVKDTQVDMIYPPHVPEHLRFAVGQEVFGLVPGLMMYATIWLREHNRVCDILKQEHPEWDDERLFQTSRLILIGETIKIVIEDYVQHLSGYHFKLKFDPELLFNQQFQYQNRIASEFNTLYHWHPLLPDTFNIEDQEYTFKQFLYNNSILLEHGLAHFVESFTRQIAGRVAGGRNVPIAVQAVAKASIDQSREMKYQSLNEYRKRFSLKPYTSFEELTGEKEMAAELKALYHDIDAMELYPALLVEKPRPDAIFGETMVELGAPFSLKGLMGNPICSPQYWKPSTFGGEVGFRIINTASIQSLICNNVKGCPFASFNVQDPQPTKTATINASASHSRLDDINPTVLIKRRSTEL
T1 sequence (Q63921 whole entry): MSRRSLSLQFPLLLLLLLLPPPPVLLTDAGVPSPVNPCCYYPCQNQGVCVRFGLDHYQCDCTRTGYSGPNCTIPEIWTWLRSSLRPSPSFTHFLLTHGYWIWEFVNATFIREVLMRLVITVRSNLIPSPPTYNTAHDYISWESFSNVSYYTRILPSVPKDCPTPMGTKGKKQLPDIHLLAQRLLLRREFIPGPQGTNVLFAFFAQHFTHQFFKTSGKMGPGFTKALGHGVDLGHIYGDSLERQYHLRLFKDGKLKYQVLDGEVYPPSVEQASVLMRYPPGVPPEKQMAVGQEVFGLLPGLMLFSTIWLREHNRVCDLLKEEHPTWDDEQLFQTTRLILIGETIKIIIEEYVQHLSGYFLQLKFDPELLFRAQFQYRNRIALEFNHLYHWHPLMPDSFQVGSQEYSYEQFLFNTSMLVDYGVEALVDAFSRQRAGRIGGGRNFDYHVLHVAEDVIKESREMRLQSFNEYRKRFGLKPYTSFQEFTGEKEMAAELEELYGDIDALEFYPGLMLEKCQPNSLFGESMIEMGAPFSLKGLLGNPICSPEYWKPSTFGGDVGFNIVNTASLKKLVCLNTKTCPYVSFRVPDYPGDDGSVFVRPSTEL
The series is described as follows: Inhibition of rat kidney microsomal COX assessed as PGE2 level using arachidonic acid as substrate preincubated for 5 to 15 mins followed by substrate addition measured after 40 mins by radio immunoassay.

The subject of series [5] is Rattus norvegicus. The series is described as follows: Ulcerogenicity in albino rat assessed as at 30 umol/kg, po administered daily for 3 successive days in two equal doses at 0 and 12 hrs measured at 6 hrs post last dose by magnifying lens based assay relative to control. The class given is toxicity, organism-based. As to conditions: in vivo. A digest of the protocol:
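Male albino rats, 100-120 g, fasted 12 h, six per group. Compound given orally at 30 µmol/kg/day as two equal doses at 0 and 12 h for three days. Controls got 1% gum acacia. Killed 6 h after last dose. Stomach opened along the greater curvature, washed with cold saline and examined under a magnifying lens for hyperemia, hemorrhage, erosion or ulcer. % ulceration = ulcer-bearing animals ×100/group total.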

A short description of series [6]: Inhibition of dog kidney microsomal COX assessed as PGE2 level using arachidonic acid as substrate preincubated for 5 to 15 mins followed by substrate addition measured after 40 mins by radio immunoassay. Also noted: species or system Canis lupus familiaris. The essentials: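 Dog kidney microsomes: tissue homogenized and sonicated in phosphate buffer pH 7.1 with EDTA/PMSF, 100,000g pellet collected. Arachidonic acid added, 40 min at room temperature. Stopped with 1 N HCl, neutralized, PGE2 by radioimmunoassay. COX activity = PGE2 with arachidonic acid minus ethanol vehicle. IC50 from three separate experiments, mean ± SEM.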

One may read the IC50 as the concentration that gives 50% inhibition.

Turning to `CS(=O)(=O)c1ccc2c(c1)c1c(n2S(=O)(=O)c2ccc(Cl)cc2)CCCC1`, the results for the Activity in series [1] and in series [5] were 85.32% and 2.9%, respectively. Also, the “inhibition (INH)” value in series [2] worked out at 88.2%. In addition, the ED50 in series [3] was found to be 18.67 µmol. Moreover, the results for the half-inhibitory concentration (IC50) in series [4] and in series [6] were 79 nM and 40 nM, respectively.

On to `COc1ccc2c(c1)c1c(n2C(=O)c2ccc(Cl)cc2)CC(C)(C)CC1=O`, for which the Activity turned out to be 79.66% in series [1] and 13.18% in series [5]. Also, in series [2], the “inhibition (INH)” value is 80.24%. The ED50 in series [3] amounted to 28.27 µmol. Also, the IC50 in series [4] was 141 nM; in series [6], 80 nM.

For `CS(=O)(=O)c1ccc2c(c1)c1c(n2C(=O)c2ccc(Cl)cc2)CCCC1`, the figures for the Activity in series [1] and in series [5] were 80.97% and 12.45%, respectively. Further, the “inhibition (INH)” value in series [2] worked out at 83.19%. Besides, the ED50 in series [3] came to 25.67 µmol. The half-inhibitory concentration (IC50) is 116 nM in series [4] and 56 nM in series [6].

As to `CS(=O)(=O)c1ccc2c(c1)c1c(n2Cc2ccc(Cl)cc2)CCCC1=O`, the figures for the Activity in series [1] and in series [5] were 83.1% and 5.4%, respectively. Also, the “inhibition (INH)” value in series [2] came out at 86.39%. In addition, the ED50 in series [3] worked out at 19.2 µmol. The half-maximal inhibitory concentration (IC50) in series [4] stood at 93 nM; in series [6], 45 nM.

As for `COc1ccc2c(c1)c(CC(=O)O)c(C)n2C(=O)c1ccc(Cl)cc1` [INDOMETHACIN], the “inhibition (INH)” value in series [2] is 98.29%. Also, the ED50 in series [3] stood at 9.568 µmol.

Turning to `COc1ccc2c(c1)c1c(n2S(=O)(=O)c2ccc(Cl)cc2)CC(C)(C)CC1=O`, the results for the Activity in series [1] and in series [5] were 80.67% and 20.12%, respectively. For the same compound, the “inhibition (INH)” value in series [2] came to 82.16%. Moreover, in series [3], the ED50 amounted to 26.88 µmol. The IC50 in series [4] stood at 128 nM; in series [6], 61 nM.

`CS(=O)(=O)c1ccc2c(c1)c1c(n2C(=O)c2ccc(Cl)cc2)CCCC1=O`: the Activity is on record as 88.06% in series [1] and 3.28% in series [5]. Also, in series [2], the “inhibition (INH)” value was found to be 91.29%. Moreover, the ED50 in series [3] is 12.38 µmol. For the same compound, the values for the 50% inhibitory concentration (IC50) in series [4] and in series [6] were 48 nM and 34 nM, respectively.

`CS(=O)(=O)c1ccc2c(c1)c1c(n2S(=O)(=O)c2ccc(Cl)cc2)CCCC1=O`: the Activity amounted to 81.88% in series [1] and 11.29% in series [5]. For the same compound, the “inhibition (INH)” value in series [2] was 84.11%. Also, the ED50 in series [3] came to 22.33 µmol. Moreover, the 50% inhibitory concentration (IC50) was 104 nM in series [4] and 53 nM in series [6].

Turning to `CS(=O)(=O)c1ccc2c(c1)c1c(n2Cc2ccc(Cl)cc2)CCCC1`, the figures for the Activity in series [1] and in series [5] were 87.55% and 4.48%, respectively. For the same compound, the “inhibition (INH)” value in series [2] was found to be 89.43%. The ED50 in series [3] was determined as 14.56 µmol. The IC50 in series [4] was found to be 56 nM; in series [6], 39 nM.

For `COc1ccc2c(c1)c1c(n2Cc2ccc(Cl)cc2)CC(C)(C)CC1=O`, the Activity came to 80.36% in series [1] and 11.2% in series [5]. Further, in series [2], the “inhibition (INH)” value is 81.16%. In addition, the ED50 in series [3] was 17.27 µmol. Moreover, the figures for the IC50 in series [4] and in series [6] were 132 nM and 77 nM, respectively.

`Cc1ccc(-c2cc(C(F)(F)F)nn2-c2ccc(S(N)(=O)=O)cc2)cc1` [CELECOXIB]: the Activity was determined as 96.73% in series [1] and 2.11% in series [5]. The “inhibition (INH)” value in series [2] is recorded as 77.25%. In addition, the ED50 in series [3] was 86.11 µmol. The IC50 in series [6] was determined as 112 nM.
